# In PubChem BioAssay AID504382 (The Scripps Research Institute Molecular Screening Center, 2011):
# The campaign covered roughly 2,500 compounds. About 460 (18%) were called active.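 How the source made its calls: active means mean activation above a cutoff of low control average plus 3 SD from the earlier screen (cut at about 12% in these data); inactive means the rest.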 The list is a sample of the results.
# Test: compound fluorescence interference without thin filaments, confirmation, artefact control for cardiac RTF calcium sensitizer project, biochemical (AID 504382)
# Conditions: IANBD fluorescence interference counterscreen, buffer, EC20 Ca2+; at 7.2 µM; hits give high values; scaled: EC20 calcium 0, EC100 calcium 100
# In short: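 Medium: MOPS/KCl/MgCl2/EGTA/NTA/DTT buffer, pH 7.2 | Reagent: EC20 calcium, 0.472 mM | Compound dosing: 7.2 µM single dose | Times: 15 min compound exposure at 25 °C | Signal: Fluorescence, 480/540 nm | Measure: Interference relative to controls | Repeats: Triplicate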
row,SMILES,fluorescence artifact activation
1,CSCCC(NC(=O)c1ccc(Cl)cc1)C(=O)OCC(=O)c1ccc[nH]1 (stereo not drawn),0.05% (inactive)
2,CC(C)c1ccc(/C=C2\Oc3c(ccc(O)c3CN3CCN(C)CC3)C2=O)cc1,-0.06% (inactive)
3,CCOC(=O)c1c(C)[nH]c(C2=NNC(=NC(C)COC)SC2)c1C (stereo not drawn),22% (active)
4,CC(=O)c1cccc(NC(=O)Cn2nc(-c3ccccc3Cl)ccc2=O)c1,0.29% (inactive)
5,COc1ccc(/C=C2\Oc3cc(OCC(=O)N4CCC[C@H]4C(=O)O)ccc3C2=O)c(OC)c1,5.17% (inactive)
6,CC1CN(CCCCOc2ccc3ccccc3c2)CC(C)O1 (stereo not drawn),0.12% (inactive)
7,CC(C)CC1C(C#N)=C(N)SC(N)=C1C#N,0.12% (inactive)
8,CC1=CC2=NC(=O)/C(=C\c3ccc(-c4cccc(Cl)c4)o3)C(=N)N2O1,7.64% (inactive)
9,NC(=O)C1CCN(c2ccc3c(c2)S(=O)(=O)c2ccccc2C3=O)CC1,0.05% (inactive)
10,O[C@@H]1CN(C2CCCCC2)CC[C@H]1N1CCN(CCc2ccccc2)CC1,7.79% (inactive)
11,O=C(O)c1ccc(NC(=S)NC(=O)c2ccc(-c3ccccc3)cc2)cc1,9.94% (inactive)
12,COc1ccc(-n2c(O)c(/C=N/NS(=O)(=O)c3ccc(C)c([N+](=O)[O-])c3)c3ccccc3c2=O)cc1OC,-0.02% (inactive)
13,CN(C)c1ccc(/C=C2\Oc3ccc(C#Cc4cccc(N)c4)cc3C2=O)cc1,0.09% (inactive)
14,CCN1/C(=C/c2ccc3cc(C)ccc3[n+]2CC)Sc2ccccc21,15.3% (active)
15,O=c1ccc2cc3c4c(c2o1)CCCN4CCC3,9.87% (inactive)
16,CC(C)=CCC/C(C)=C/Cc1c(O)ccc(C(=O)/C=C/c2ccc(O)cc2)c1O,177% (active)
17,Cn1c(O)c(/C=N/NC(=O)c2cc3ccccc3cc2O)c2ccccc21,70% (active)
18,CC1=NN(C(=O)c2ccccc2-n2cccc2)C(O)(C(F)(F)F)C1 (stereo not drawn),0.1% (inactive)
19,O=C(CCc1nc2sc3c(c2c(=O)[nH]1)CCCC3)Nc1ccccc1Cl,31.9% (active)
20,Cn1cc(/C=C2\SC(=S)N(NC(=O)c3ccccc3Cl)C2=O)c2ccccc21,6.42% (inactive)
21,CCOC(=O)/C(C#N)=N\Nc1cc(Cl)ccc1OC,0.07% (inactive)
22,CCC(=O)Nc1ccc2oc(-c3cccnc3)nc2c1,77.1% (active)
23,COc1ccc(C2c3ccc(O)cc3Oc3ncn(CCN4CCOCC4)c(=N)c32)cc1OC (stereo not drawn),5.12% (inactive)
24,COCCCn1c(=O)/c(=C\c2cccc(OC)c2OC)s/c1=C(/C#N)C(=O)Nc1ccc(C(=O)O)cc1,2.82% (inactive)

row,SMILES,fluorescence artifact activation
1,CCOC(=O)NC1(C(F)(F)F)C(=O)NC(C)=C1C(=O)OC (stereo not drawn),5.24% (inactive)
2,CCCNS(=O)(=O)c1ccc2c(c1)n(C)c(=O)n2C,1.63% (inactive)
3,CC(=O)c1cccc(Nc2cc(C)nc3ccc(C)cc23)c1,4.88% (inactive)
4,O=C(CSc1nc2ncc(Br)cc2[nH]1)c1cccc([N+](=O)[O-])c1,3.54% (inactive)
5,C=CCNC(=S)N(CC=C)C1CCS(=O)(=O)C1 (stereo not drawn),0.07% (inactive)
6,Cn1nc(-c2ccccc2)c2nc3ccccc3nc21,0.09% (inactive)
7,CC1CC(C)CN(C(=O)COC(=O)CCc2nc3ccccc3c(=O)[nH]2)C1 (stereo not drawn),-0.03% (inactive)
8,Cc1ccc(CNc2cccnc2)cc1,0.43% (inactive)
9,COC(=O)c1ccccc1NC(=O)[C@@H]1CCC(=O)N1C1OC(=O)c2c1ccc(OC)c2OC (stereo partly drawn),0.09% (inactive)
10,O=C(c1ccc(Cn2cc([N+](=O)[O-])cn2)o1)N1N=C(C(F)F)CC1(O)C(F)F (stereo not drawn),3.96% (inactive)
11,COc1ccc(Nc2nc3ccc(C)cc3cc2C#N)c(OC)c1,0.04% (inactive)
12,C[C@H](CO)N1C[C@H](C)[C@@H](CN(C)Cc2ccncc2)Oc2c(NS(=O)(=O)c3ccc(F)cc3)cccc2C1=O,0.19% (inactive)
13,COc1ccc(Cc2n[nH]c(=O)c3ccccc23)cc1OC,0.32% (inactive)
14,Cc1ccc(O)c(C(=O)c2cc(C#N)c(=O)n(-c3nccs3)c2)c1,0.06% (inactive)
15,Cc1ccc(CNC(=O)c2cccc3c2C(=O)c2ccc(N4CCCCC4)cc2S3(=O)=O)cc1,-0.01% (inactive)
16,CN1CC=C2C(C#N)=C(N)C(C#N)(C#N)[C@H](c3ccoc3)[C@H]2C1,8.68% (inactive)
17,C[n+]1ccc(/C=C/c2c[nH]c3ccccc23)cc1,57.3% (active)
18,C=CCOc1ccc(Br)cc1CNCC,6.82% (inactive)
19,CS(=O)(=O)Nc1ccc(C2=NN(C(=O)CCCC(=O)O)C(c3cccs3)C2)cc1 (stereo not drawn),16.5% (active)
20,O=C1NC(=S)S/C1=C/c1ccc(N2CCOCC2)o1,1.59% (inactive)
21,Cc1ccc(S(=O)(=O)NC(C)(C)CN2CCC(Cc3ccccc3)CC2)cc1,3.9% (inactive)
22,CNC(=O)N(O)C1N(C)C(=O)N(CC(=O)OC)C1(C)C (stereo not drawn),12.4% (active)
23,O=c1[nH]c2c(s1)C=Nc1ccccc1N2,0.01% (inactive)
24,FC(F)(F)c1ccc(-c2nc(=S)[nH][nH]2)cc1,-0.01% (inactive)

row,SMILES,fluorescence artifact activation
1,N#C/C(=C\c1ccc(N2CCOCC2)o1)C(=O)NCC1CCCO1 (stereo not drawn),-0.1% (inactive)
2,Cc1c(C)c2c(OCC(=O)N3CCC(O)CC3)cc3c(c2oc1=O)CCC(C)(C)O3,-0.07% (inactive)
3,CN1CCS/C1=C\C=C1/SC(=S)N(CC(=O)O)C1=O,-0.02% (inactive)
4,CCOC(=O)c1ccc[n+](CC(=O)Nc2cc(C(F)(F)F)ccc2Cl)c1,2.39% (inactive)
5,C[C@H](CO)N1C[C@H](C)[C@@H](CN(C)C(=O)Nc2ccc(F)cc2)Oc2ccc(NS(C)(=O)=O)cc2C1=O,0.09% (inactive)
6,Cc1ccc2c(c1)CCCN2CC(=O)N(C)c1c(N)n(Cc2ccccc2)c(=O)[nH]c1=O,-0.05% (inactive)
7,Nc1c(C(=O)C2CC2)sc2nc(-c3cccs3)cc(C(F)(F)F)c12,3.83% (inactive)
8,COc1ccc(/C=C2\SC(c3ccc(C)cc3)=NC2=O)cc1OC,0.1% (inactive)
9,COc1cccc(F)c1C(=O)NC(=O)Nc1ccc2nc(C)oc2c1,42.8% (active)
10,CCN1C(=O)/C(=C\C=C2/C=CC=CN2CC)SC1=S,104% (active)
11,CCN(CC)S(=O)(=O)c1ccc2[nH]cc(C(=O)NCCN3CCCCCC3)c(=O)c2c1,14.6% (active)
12,CCOc1cc2c(cc1/C=C/c1noc(C)c1[N+](=O)[O-])OC(C)C2 (stereo not drawn),145% (active)
13,Cc1cc(C)c2c(SC(C)C)nc(N)nc2n1,5.3% (inactive)
14,S=C(Nc1ccc(Cl)cc1)N(CCCN1CCOCC1)Cc1ccco1,0.04% (inactive)
15,CC(=O)Nc1ccc(Nc2cc(N(C)C)c3nonc3c2[N+](=O)[O-])cc1,33.2% (active)
16,COc1ccc(NC(=O)CCN2CC(C)OC(C)C2)c(OC)c1 (stereo not drawn),0.05% (inactive)
17,Cn1c2c(c(=O)n(C)c1=O)C(C(F)(F)F)(C(F)(F)F)N=C(CCC1CCCCC1)N2,0.01% (inactive)
18,Cc1ccc(C(C(=O)NC2CCCC2)N(C(=O)Cc2cccs2)c2cccc(C)c2C)o1 (stereo not drawn),0% (inactive)
19,COc1cc(OC)c(C(=O)NC2CCCCCC2)cc1OC,-0.01% (inactive)
20,O=C(CCN1C(=O)/C(=C/c2cccs2)SC1=S)NNC(=O)c1cccc(O)c1,-0.08% (inactive)
21,Cc1cc(C(=O)O)ccc1-c1ccc(/C=C2\SC(=O)N(CC(=O)Nc3ccc4c(c3)OCO4)C2=O)o1,0.42% (inactive)
22,COc1cc(OC)cc(-c2c(-c3cccs3)c3cc(-c4ccc(SC)cc4)ccc3n2C)c1,5.67% (inactive)
23,CCN1/C(=C/C=C/c2oc3ccc(-c4ccccc4)cc3[n+]2CC)Oc2ccc(-c3ccccc3)cc21,-0.02% (inactive)
24,CCOC(=O)c1ccc(NC(=O)c2cc3c(C)nn(-c4ccccc4Cl)c3s2)s1,1.59% (inactive)

row,SMILES,fluorescence artifact activation
1,CCN1CC=C2C(C#N)=C(N)C(C#N)(C#N)[C@H](c3ccoc3)[C@H]2C1,0.03% (inactive)
2,O=C(NCCN1CCOCC1)c1ccccc1N1C(=O)[C@@H]2Cc3c([nH]c4ccccc34)C(c3ccc(F)cc3)N2C1=O (stereo partly drawn),0.13% (inactive)
3,COc1ccccc1Nc1nc(N2CCOCC2)nc(N2CCOCC2)n1,0% (inactive)
4,O=C(Cc1ccc(Cl)cc1)NNS(=O)(=O)c1ccc([N+](=O)[O-])cc1,83% (active)
5,O=C(NCCc1ccc(F)cc1)c1cccc2c1C(=O)c1ccc(N3CCC(Cc4ccccc4)CC3)cc1S2(=O)=O,33.5% (active)
6,CCOc1ccc(NC(=O)C2CCN(S(=O)(=O)c3cccnc3)CC2)cc1,-0.04% (inactive)
7,O=C1S/C(=C\c2ccc(N3CCOCC3)o2)C(=O)N1Cc1c(F)cccc1Cl,226% (active)
8,COc1ccc(OC)c(C2C3CN(C(C)C)CC=C3C(C#N)=C(N)C2(C#N)C#N)c1 (stereo not drawn),1.64% (inactive)
9,COc1ccccc1Nc1ncc(C(=O)N2CCC(C(N)=O)CC2)c2ccccc12,-0.02% (inactive)
10,CCCCN1C(=O)/C(=C/C=C2\SCCN2C)SC1=S,0% (inactive)
11,COC(=O)C1C2CC3c4[nH]c5cc(OC)ccc5c4CCN3CC2CC(OC(=O)CC(C)=O)C1OC (stereo not drawn),0.13% (inactive)
12,O=C(c1ccc(Cl)cc1)n1cnc2ccccc21,0.21% (inactive)
13,COc1ccc(Cn2nnc3ccccc32)cc1,0.37% (inactive)
14,CC1CN(c2ccc(NS(=O)(=O)c3ccccc3)cc2C(=O)O)CC(C)O1 (stereo not drawn),31.9% (active)
15,COc1cc([N+](=O)[O-])ccc1N/C=C/C(=O)c1cccs1,0.6% (inactive)
16,CC(C)CCN1C(=O)c2cccc3c(N)ccc(c23)C1=O,1.45% (inactive)
17,CN(C)CCCN1C(=O)c2cccc3c([N+](=O)[O-])ccc(c23)C1=O,14.2% (active)
18,CN1C2CCC1/C(=C/c1cccn1C)C(=O)/C2=C\c1cccn1C,0.09% (inactive)
19,COC(=O)c1cc2c(=O)c3ccccc3oc2nc1/C=C/N(C)C,0.12% (inactive)
20,CN1CCc2c(sc3c2C(=O)NC(c2ccccn2)N3)C1 (stereo not drawn),0.36% (inactive)
21,COc1cc(OC)c(C2N(c3ccc(Cl)c(Cl)c3)C(=O)C3CCCN32)cc1OC (stereo not drawn),-0.1% (inactive)
